# In ChEMBL document CHEMBL4390637, “Design, synthesis and biological evaluation of novel inhibitors against cyanobacterial pyruvate dehydrogenase multienzyme complex E1” (Bioorg Med Chem, 2019):
# Assays:
# Microcystis aeruginosa = experiment: Growth inhibition of Microcystis aeruginosa FACHB905 incubated for 7 days; type: functional, organism-based
# Summary of the method: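 Cyanobacteria grown in BG11 medium at 28 °C on a 12 h light/12 h dark cycle for 7 days to logarithmic phase. A 1% inoculum was transferred into fresh medium containing compound at different concentrations and cultured 7 days. OD680 was read, then inhibition rate and EC50 were calculated. Values are means, n = 3.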
# [1] = system: Synechocystis sp. PCC 6803; experiment: Growth inhibition of Synechocystis sp. PCC6803 incubated for 7 days; type: functional, organism-based
# [2] = system: Synechocystis sp. PCC 6803; experiment: Inhibition of Synechocystis sp. PCC6803 PDHC-E1 expressed in Escherichia coli BL-21 (DE3) at 100 uM using 6-DCIP and pyruvate incubated for 5 mins relative to untreated control
# Summary of the method: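 His-tagged Cy-PDHc E1 co-expressed with GroEL/GroES in E. coli BL-21 (DE3), Ni-NTA purified. Mix: 50 mM K3PO4 pH 7.2, 0.375 mM DCIP, 0.1 mg/ml enzyme, 200 µM ThDP, compound 100 μM; preincubated 5 min at 37 °C, reaction started with saturating pyruvate; percent inhibition reported.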
# [3] = Inhibition of Synechocystis sp. PCC6803 PDHC-E1 expressed in Escherichia coli BL-21 (DE3) using 6-DCIP and pyruvate incubated for 5 mins; set-up: species or system Synechocystis sp. PCC 6803
# Summary of the method: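 Recombinant Cy-PDHc E1 (E. coli BL-21 (DE3) with GroEL/GroES chaperones, Ni-NTA purified) assayed by DCIP reduction in 50 mM K3PO4 pH 7.2, 0.375 mM DCIP, 0.1 mg/ml enzyme, 200 µM ThDP plus inhibitor, 5 min at 37 °C before saturating pyruvate; IC50 values as means ± SD, n = 3.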
# Sus scrofa = species on record: Sus scrofa; experiment: Inhibition of porcine PDHc-E1 at 100 uM using MTT and phenazine methosulfate incubated for 3 mins relative to untreated control
# Summary of the method: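 Porcine PDHc E1 activity followed by MTT reduction at 566 nm. Mix: 1.0 mM MgCl2, 0.2 mM ThDP, 0.5 mM MTT, 6.5 mM PMS, 50 mM K3PO4 pH 7.0, 0.75 mg/mL enzyme, compound at 100 μM final; 3 min at 37 °C, then 2 mM sodium pyruvate added to start; percent inhibition reported.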
# [4] = Microcystis aeruginosa, FACHB905, 168 h
# [5] = Synechocystis sp. PCC 6803, 168 h
Compound,EC50 (Microcystis aeruginosa),EC50 [1],EC50 (Microcystis aeruginosa; [4]),"EC50 [1, 5]",inhibition [2],IC50 [3],inhibition (Sus scrofa)
CUPRIC SULFATE,1.77 µM,1.47 µM,,,,,
Cc1ncc(Cn2cc(COc3ccc(Cl)cc3)nn2)c(N)n1,,,> 100 µM,> 100 µM,29.6%,> 100 µM,
Cc1ncc(Cn2nnc(COC(=O)c3ccc(F)cc3)c2I)c(N)n1,,,0.78 µM,0.84 µM,95.4%,1.61 µM,15.3%
Cc1ncc(Cn2cc(COC(=O)c3ccc([N+](=O)[O-])cc3)nn2)c(N)n1,,,1.33 µM,1.64 µM,95.7%,3.57 µM,13.5%
Cc1ncc(Cn2nnc(COC(=O)c3ccccc3Cl)c2I)c(N)n1,,,0.9 µM,1.17 µM,98.9%,1.48 µM,9.5%
Cc1ncc(Cn2cc(COc3ccc(F)cc3)nn2)c(N)n1,,,> 100 µM,> 100 µM,16.2%,> 100 µM,
Cc1ncc(Cn2nnc(COC(=O)c3ccc([N+](=O)[O-])cc3)c2I)c(N)n1,,,0.95 µM,1.09 µM,99.2%,1.69 µM,10.4%
Cc1ncc(Cn2nnc(COC(=O)c3ccccc3)c2I)c(N)n1,,,0.99 µM,1.44 µM,96.5%,1.94 µM,21%
Cc1ncc(Cn2cc(COC(=O)c3ccc(F)cc3)nn2)c(N)n1,,,1.22 µM,2.11 µM,99.5%,3.88 µM,17.8%
Cc1ncc(Cn2cc(COC(=O)c3ccccc3)nn2)c(N)n1,,,1.17 µM,1.66 µM,95.5%,3.58 µM,15.9%
Cc1ncc(Cn2nnc(COC(=O)c3cccc(Cl)c3)c2I)c(N)n1,,,0.74 µM,1.16 µM,98.7%,1.79 µM,5.13%
Cc1ncc(Cn2nnc(COC(=O)c3ccc(Cl)cc3)c2I)c(N)n1,,,1.06 µM,0.9 µM,95.6%,2.35 µM,
Cc1ncc(Cn2cc(COc3ccccc3)nn2)c(N)n1,,,> 100 µM,> 100 µM,19%,> 100 µM,
Cc1ncc(Cn2cc(COC(=O)c3ccccc3Cl)nn2)c(N)n1,,,1.43 µM,2.44 µM,97.8%,3.37 µM,7.31%
Cc1ccc(C(=O)OCc2nnn(Cc3cnc(C)nc3N)c2I)cc1,,,0.85 µM,1.14 µM,97.1%,1.88 µM,
Cc1ncc(Cn2cc(COc3ccc([N+](=O)[O-])cc3)nn2)c(N)n1,,,> 100 µM,> 100 µM,8.64%,> 100 µM,
Cc1ncc(Cn2cc(COC(=O)c3ccc(Cl)cc3)nn2)c(N)n1,,,1.11 µM,2.25 µM,94.2%,3.55 µM,
Cc1ncc(Cn2cc(COC(=O)c3cccc(Cl)c3)nn2)c(N)n1,,,1.29 µM,1.81 µM,93.2%,3.73 µM,9.62%
Cc1ccc(C(=O)OCc2cn(Cc3cnc(C)nc3N)nn2)cc1,,,1.2 µM,1.43 µM,95.3%,4.48 µM,
